Published values of several laboratories.
Lines come from different studies, so protocols differ.
MCU: Calcium uniporter protein, mitochondrial (MCU, Homo sapiens, UniProt Q8NE86)

The IC50 of `N.N.N.N.N.N.N.N.O=C(O)c1cccc1.O=C(O)c1cccc1.[Fe+2].[Fe+2].[N-3].[Ru+4].[Ru+4].c1cccc1.c1cccc1` is reported as 10.5 nM (MCU; transporter uptake; inhibitor).
With `N#Cc1nn(C(=O)C2CCCC2)c2ncccc12` the IC50 was 160 nM (Neutrophil elastase (ELANE, Homo sapiens, UniProt P08246); enzyme activity; inhibitor; fluorescence).
With `C[C@H](N)Cn1ncc2ccc3c(c21)CCCO3` the IC50 was over 100000 nM (D(2) dopamine receptor (DRD2, Homo sapiens, UniProt P14416); ligand displacement; radioligand).
For `CC(C)C[C@H](NC(=O)[C@H](Cc1ccccc1)NC(=O)[C@H](Cc1ccc(O)cc1)NC(=O)CNC(=O)[C@H](CCCCN)NC(=O)[C@H](CO)NC(=O)[C@H](CCC(N)=O)NC(=O)CNC(=O)[C@@H](NC(=O)[C@H](CO)NC(=O)[C@@H]1CCCN1C(=O)[C@H](CO)NC(=O)[C@H](CCC(N)=O)NC(=O)[C@H](Cc1ccc(O)cc1)NC(=O)[C@H](CCC(=O)O)NC(=O)[C@H](C)NC(=O)[C@H](CCCCN)NC(=O)[C@@H](N)Cc1ccccc1)C(C)C)C(=O)N[C@@H](Cc1ccccc1)C(=O)N[C@@H](CCCNC(=N)N)C(=O)N1CCC[C@H]1C(=O)N[C@@H](CCCNC(=N)N)C(=O)N[C@@H](CC(N)=O)C(N)=O`, the IC50 was 0.03 nM (Neuromedin-U receptor 2 (Mus musculus, UniProt Q8BZ39); ligand displacement; radioligand; cell membranes).
`N.N.N.N.N.N.N.N.O=C(O)c1ccccc1.O=C(O)c1ccccc1.[N-3].[Ru+4].[Ru+4]` has an IC50 of 13.9 nM (MCU; transporter uptake; inhibitor).
The IC50 of `N#CC(C#N)=Cc1cc(C(=O)CCl)c[nH]1` is reported as 13000 nM (Epidermal growth factor receptor (EGFR, Homo sapiens, UniProt P00533); enzyme activity; inhibitor; mobility shift).
For `Brc1cc2c(N3CCNCC3)nccn2c1`, the IC50 was 600000 nM (Beta-secretase 1 (BACE1, Homo sapiens, UniProt P56817); enzyme activity; inhibitor; FRET; pH 5).
With `O=S(=O)([O-])[O-].[Cu+2]` the IC50 was 2200 nM (Delta-aminolevulinic acid dehydratase (Homo sapiens, UniProt P13716, C162A/K59N); enzyme activity; inhibitor; absorbance; pH 8).
The IC50 of `COc1ccc(C(=O)O)cc1S(=O)(=O)Nc1ccc(C(F)(F)F)cc1N1CCCCC1` is reported as 27000 nM (Endoplasmic reticulum aminopeptidase 2 (ERAP2, Homo sapiens, UniProt Q6P179, K392N); enzyme activity; inhibitor; fluorescence).
`Cc1ccc(-c2ncn(-c3ccc(Nc4nccc(-c5cccc(N6CCOCC6)c5)n4)cc3)n2)cn1` has an IC50 of 67 nM (Mitogen-activated protein kinase 8 (MAPK8, Homo sapiens, UniProt P45983); enzyme activity; inhibitor).
With `CN[C@@H]1C[C@H]2O[C@@](C)([C@@H]1OC)n1c3ccccc3c3c4c(c5c6ccccc6n2c5c31)C(=O)NC4` the IC50 was 0.0045 nM (Serine/threonine-protein kinase LMTK3 (LMTK3, Homo sapiens, UniProt Q96Q04); enzyme activity; inhibitor; TR-FRET).
For `C1CNCN2CNCCNCN(CN1)CNCCNC2.[Co+3]`, the IC50 was 131 nM (MCU; transporter uptake; inhibitor).
